The source of these data is ChEMBL document CHEMBL4602693, “Structural Effect on Adjuvanticity of Saponins” (J Med Chem, 2020).

Activity calls are given as the source filed them. The calls are words filed in the database; no cut-off is given here.

What all share (type): functional, organism-based
The subject of test [1] is Mus musculus. In words: Immunostimulatory activity in ovalbumin-immunized BALB/c mouse assessed as potentiation of OVA specific Th1 immune response by measuring increase in serum anti-OVA IgG2a level at 100 ug, sc administered at 14 days interval for 3 times and measured at 4 to 6 week post OVA immunization by ELISA. The essentials:
(§1)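 Female BALB/c mice, 8-10 weeks old, six per group. Given OVA (20 μg) s.c. alone or with 100 μg saponin adjuvant on days 0, 14 and 28. Tail-vein blood was taken before each dose and 2 weeks after the last. Serum anti-OVA IgG, IgG1 or IgG2a was measured by ELISA on OVA-coated (0.1 μg/ml) plates with serial two-fold dilutions in duplicate.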

Test [2] relates to Mus musculus. As to the kind of experiment: Immunostimulatory activity in ovalbumin-immunized BALB/c mouse assessed as potentiation of OVA specific antibody response by measuring increase in serum anti-OVA IgG level at 100 ug, sc administered at 14 days interval for 3 times and measured at 4 to 6 week post OVA immunization by ELISA. The essentials: as §1
Test [3] has as its system Mus musculus. In words: Immunostimulatory activity in ovalbumin-immunized BALB/c mouse assessed as potentiation of OVA specific Th2 immune response by measuring increase in serum anti-OVA IgG1 level at 100 ug, sc administered at 14 days interval for 3 times and measured at 4 to 6 week post OVA immunization by ELISA. A digest of the protocol:
as §1

In test [4] the test system is Mus musculus. In words: Immunostimulatory activity in rHagB-immunized BALB/c mouse assessed as potentiation of rHagB specific Th2 immune response by measuring increase in serum anti-rHagB IgG1 level at 100 ug, sc administered at 14 days interval for 3 times and measured at 6 week post rHagB immunization by ELISA. A digest of the protocol:
(§2)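 Female BALB/c mice, 8-10 weeks old, six per group. Given His-tag-purified recombinant HagB (35 μg) s.c. alone or with 100 μg saponin adjuvant on days 0, 14 and 28. Serum was collected before each dose and 2 weeks post-final. Anti-rHagB IgG, IgG1 or IgG2a was measured by ELISA on rHagB-coated (1 μg/ml) plates with duplicate serial dilutions.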

Test [5] concerns Mus musculus. As to the kind of experiment: Immunostimulatory activity in rHagB-immunized BALB/c mouse assessed as potentiation of rHagB specific Th2 immune response by measuring increase in serum anti-rHagB IgG1 level at 100 ug, sc administered at 14 days interval for 3 times and measured at 2 to 4 week post rHagB immunization by ELISA. The essentials: as §2
(ELISA stands for enzyme-linked immunosorbent assay.)

Test [6] relates to Mus musculus. As to the kind of experiment: Immunostimulatory activity in rHagB-immunized BALB/c mouse assessed as potentiation of rHagB specific antibody response by measuring increase in serum anti-rHagB IgG level at 100 ug, sc administered at 14 days interval for 3 times and measured at 2 to 4 week post rHagB immunization by ELISA. A digest of the protocol: as §2
For test [7], the system named is Mus musculus. As to the kind of experiment: Immunostimulatory activity in rHagB-immunized BALB/c mouse assessed as potentiation of rHagB specific Th1 immune response by measuring increase in serum anti-rHagB IgG2a level at 100 ug, sc administered at 14 days interval for 3 times and measured at 2 to 6 week post rHagB immunization by ELISA. The essentials: as §2
Test [8] deals with Mus musculus. In words: Immunostimulatory activity in rHagB-immunized BALB/c mouse assessed as potentiation of rHagB specific antibody response by measuring increase in serum anti-rHagB IgG level at 100 ug, sc administered at 14 days interval for 3 times and measured at 6 week post rHagB immunization by ELISA. A digest of the protocol:
as §2

Test [9] has as its system Mus musculus. As to the kind of experiment: Immunostimulatory activity in ovalbumin-immunized BALB/c mouse assessed as potentiation of OVA specific Th2 immune response by measuring increase in serum anti-OVA IgG1 level at 100 ug, sc administered at 14 days interval for 3 times and measured at 4 week post OVA immunization by ELISA. A digest of the protocol: as §1
Test [10] has as its system Mus musculus. As to the kind of experiment: Immunostimulatory activity in ovalbumin-immunized BALB/c mouse assessed as potentiation of OVA specific Th2 immune response by measuring increase in serum anti-OVA IgG1 level at 100 ug, sc administered at 14 days interval for 3 times and measured at 6 week post OVA immunization by ELISA. A digest of the protocol: as §1

Turning to `C[C@@H]1O[C@@H](O[C@H]2[C@H](O)[C@@H](C(=O)NCCCCCCCCCCC(=O)O)O[C@@H](O[C@H]3CC[C@]4(C)[C@H]5CC=C6[C@@H]7CC(C)(C)CC[C@]7(C(=O)O[C@@H]7O[C@H](C)[C@H](O)[C@H](O)[C@H]7O[C@H]7O[C@@H](C)[C@H](O[C@H]8OC[C@H](O)[C@@H](O)[C@@H]8O)[C@@H](O[C@@H]8O[C@H](CO)[C@@H](O)[C@H](O[C@@H]9OC[C@@H](O)[C@H](O)[C@H]9O)[C@H]8O)[C@H]7O)CC[C@@]6(C)[C@]5(C)CC[C@H]4[C@]3(C)C=O)[C@@H]2O[C@@H]2O[C@H](CO)[C@H](O)[C@H](O)[C@H]2O)[C@H](O)[C@H](O)[C@H]1O`, the outcome in the test on Mus musculus [1], in the test with Mus musculus [2] and with Mus musculus [3] was Active.

`C[C@@H]1O[C@H](O[C@H]2[C@H](OC(=O)[C@]34CCC(C)(C)C[C@H]3C3=CC[C@@H]5[C@@]6(C)CC[C@H](O[C@@H]7O[C@H](C(=O)NCCCCCCCCCCC(=O)O)[C@@H](O)[C@H](O[C@@H]8OC[C@@H](O)[C@H](O)[C@H]8O)[C@H]7O[C@@H]7O[C@H](CO)[C@H](O)[C@H](O)[C@H]7O)[C@@](C)(C=O)[C@@H]6CC[C@@]5(C)[C@]3(C)C[C@H]4O)O[C@H](C)[C@H](O)[C@@H]2O)[C@H](O)[C@H](O[C@@H]2O[C@H](CO)[C@@H](O)[C@H](O)[C@H]2O)[C@H]1O[C@H]1OC[C@H](O)[C@@H](O[C@H]2OC[C@H](O)[C@@H](O)[C@@H]2O)[C@@H]1O`: the outcome with Mus musculus [4], in the test with Mus musculus [5], in the test on Mus musculus [6] and in the test with Mus musculus [7] was Active.

With `C[C@@H]1O[C@@H](O[C@H]2[C@H](O)[C@@H](C(=O)NCCCCCCCCCCC(=O)OCc3ccccc3)O[C@@H](O[C@H]3CC[C@]4(C)[C@H]5CC=C6[C@@H]7CC(C)(C)CC[C@]7(C(=O)O[C@@H]7O[C@H](C)[C@H](O)[C@H](O)[C@H]7O[C@H]7O[C@@H](C)[C@H](O[C@H]8OC[C@H](O)[C@@H](O)[C@@H]8O)[C@@H](O[C@@H]8O[C@H](CO)[C@@H](O)[C@H](O[C@@H]9OC[C@@H](O)[C@H](O)[C@H]9O)[C@H]8O)[C@H]7O)[C@H](O)C[C@@]6(C)[C@]5(C)CC[C@H]4[C@]3(C)C=O)[C@@H]2O[C@@H]2O[C@H](CO)[C@H](O)[C@H](O)[C@H]2O)[C@H](O)[C@H](O)[C@H]1O`, the result with Mus musculus [1], in the test on Mus musculus [2], in the test with Mus musculus [5], in the test with Mus musculus [6], with Mus musculus [3] and in the test on Mus musculus [7] was Active.

`CCCCCCCCCCCCNC(=O)[C@H]1O[C@@H](O[C@H]2CC[C@]3(C)[C@H]4CC=C5[C@@H]6CC(C)(C)CC[C@]6(C(=O)O[C@@H]6O[C@H](C)[C@H](O)[C@H](O)[C@H]6O[C@H]6O[C@@H](C)[C@H](O[C@H]7OC[C@H](O)[C@@H](O)[C@@H]7O)[C@@H](O[C@@H]7O[C@H](CO)[C@@H](O)[C@H](O[C@@H]8OC[C@@H](O)[C@H](O)[C@H]8O)[C@H]7O)[C@H]6O)CC[C@@]5(C)[C@]4(C)CC[C@H]3[C@]2(C)C=O)[C@H](O[C@@H]2O[C@H](CO)[C@H](O)[C@H](O)[C@H]2O)[C@@H](O[C@@H]2O[C@@H](C)[C@H](O)[C@@H](O)[C@H]2O)[C@@H]1O`: the outcome in the test with Mus musculus [1], in the test with Mus musculus [2] and with Mus musculus [3] was Active.

Take `CCCCCCCCCCCCNC(=O)[C@H]1O[C@@H](O[C@H]2CC[C@]3(C)[C@H]4CC=C5[C@@H]6CC(C)(C)CC[C@]6(C(=O)O[C@@H]6O[C@H](C)[C@H](O)[C@H](O)[C@H]6O[C@@H]6O[C@@H](C)[C@H](O[C@@H]7OC[C@@H](O)[C@H](O[C@@H]8OC[C@](O)(CO)[C@H]8O)[C@H]7O)[C@@H](O)[C@H]6O)[C@H](O)C[C@@]5(C)[C@]4(C)CC[C@H]3[C@]2(C)C=O)[C@H](O[C@@H]2O[C@H](CO)[C@H](O)[C@H](O)[C@H]2O)[C@@H](O[C@@H]2OC[C@@H](O)[C@H](O)[C@H]2O)[C@@H]1O`: the result in the test with Mus musculus [1], in the test on Mus musculus [2], with Mus musculus [5], in the test with Mus musculus [8], with Mus musculus [6] and in the test with Mus musculus [3] was Active. In addition, the outcome with Mus musculus [7] was Active.

Regarding `C[C@@H]1O[C@@H](O[C@H]2[C@H](O)[C@@H](C(=O)NCCCCCCCCCCC(=O)O)O[C@@H](O[C@H]3CC[C@]4(C)[C@H]5CC=C6[C@@H]7CC(C)(C)CC[C@]7(C(=O)O[C@@H]7O[C@H](C)[C@H](O)[C@H](O)[C@H]7O[C@H]7O[C@@H](C)[C@H](O[C@H]8OC[C@H](O)[C@@H](O)[C@@H]8O)[C@@H](O[C@@H]8O[C@H](CO)[C@@H](O)[C@H](O[C@@H]9OC[C@@H](O)[C@H](O)[C@H]9O)[C@H]8O)[C@H]7O)[C@H](O)C[C@@]6(C)[C@]5(C)CC[C@H]4[C@]3(C)C=O)[C@@H]2O[C@@H]2O[C@H](CO)[C@H](O)[C@H](O)[C@H]2O)[C@H](O)[C@H](O)[C@H]1O`, the result with Mus musculus [9], with Mus musculus [2], with Mus musculus [5], in the test on Mus musculus [6] and in the test with Mus musculus [7] was Active. Moreover, the result in the test on Mus musculus [10] was inactive.

`C[C@@H]1O[C@H](O[C@H]2[C@H](OC(=O)[C@]34CCC(C)(C)C[C@H]3C3=CC[C@@H]5[C@@]6(C)CC[C@H](O[C@@H]7O[C@H](C(=O)NCCCCCCCCCCC(=O)OCc8ccccc8)[C@@H](O)[C@H](O[C@@H]8OC[C@@H](O)[C@H](O)[C@H]8O)[C@H]7O[C@@H]7O[C@H](CO)[C@H](O)[C@H](O)[C@H]7O)[C@@](C)(C=O)[C@@H]6CC[C@@]5(C)[C@]3(C)C[C@H]4O)O[C@H](C)[C@H](O)[C@@H]2O)[C@H](O)[C@H](O[C@@H]2O[C@H](CO)[C@@H](O)[C@H](O)[C@H]2O)[C@H]1O[C@H]1OC[C@H](O)[C@@H](O[C@H]2OC[C@H](O)[C@@H](O)[C@@H]2O)[C@@H]1O`: the result with Mus musculus [4], in the test on Mus musculus [5], in the test on Mus musculus [6] and in the test on Mus musculus [7] was Active.

Consider `C[C@@H]1O[C@@H](O[C@H]2[C@H](O)[C@@H](C(=O)NCCCCCCCCCCC(=O)OCc3ccccc3)O[C@@H](O[C@H]3CC[C@]4(C)[C@H]5CC=C6[C@@H]7CC(C)(C)CC[C@]7(C(=O)O[C@@H]7O[C@H](C)[C@H](O)[C@H](O)[C@H]7O[C@H]7O[C@@H](C)[C@H](O[C@H]8OC[C@H](O)[C@@H](O)[C@@H]8O)[C@@H](O[C@@H]8O[C@H](CO)[C@@H](O)[C@H](O[C@@H]9OC[C@@H](O)[C@H](O)[C@H]9O)[C@H]8O)[C@H]7O)CC[C@@]6(C)[C@]5(C)CC[C@H]4[C@]3(C)C=O)[C@@H]2O[C@@H]2O[C@H](CO)[C@H](O)[C@H](O)[C@H]2O)[C@H](O)[C@H](O)[C@H]1O`, for which the outcome in the test with Mus musculus [1], in the test on Mus musculus [2] and in the test with Mus musculus [3] was Active.
